ChEMBL document CHEMBL2417474, “Synthesis, antiproliferative and anti-inflammatory activities of some novel 6-aryl-2-(p-(methanesulfonyl)phenyl)-4,5-dihydropyridazi-3(2H)-ones” (Eur J Med Chem, 2013)

Tests used:
SF-268 [1] = experiment: Growth inhibition of human SF268 cells assessed as cell growth at 10 uM after 48 hrs by sulforhodamine B assay; type: functional; conditions: SF-268, 48 h, read-out: Activity
A549 [2] = experiment: Growth inhibition of human A549/ATCC cells after 48 hrs by sulforhodamine B assay; type: functional; conditions: A549, 48 h; for CC50: read-out: LC50 (the source's name)
Method in brief: (§1)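 NCI 60-cell-line panel grown in RPMI-type medium with 5% fetal calf serum and 2 mM L-glutamine. Cells preincubated 24 h, then exposed continuously for 48 h to compound in DMSO at 10^-4 to 10^-8 M (five 10-fold levels). Growth read by SRB protein stain. GI50 is the concentration giving a 50% reduction in net protein increase relative to control cells.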

OVCAR-5 = experiment: Growth inhibition of human OVCAR5 cells assessed as cell growth at 10 uM after 48 hrs by sulforhodamine B assay; type: functional; conditions: OVCAR-5, 48 h, read-out: Activity
SNB-19 = experiment: Growth inhibition of human SNB19 cells assessed as cell growth at 10 uM after 48 hrs by sulforhodamine B assay; type: functional; conditions: SNB-19, 48 h, read-out: Activity
SK-MEL-28 [3] = experiment: Growth inhibition of human SK-MEL-28 cells after 48 hrs by sulforhodamine B assay; type: functional; conditions: SK-MEL-28, 48 h; for CC50: read-out: LC50 (the source's name)
Method in brief: (§2)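 NCI 60-cell-line panel. Cells were grown in medium with 5% fetal calf serum and 2 mM L-glutamine, then preincubated 24 h in plates. Compounds were added from DMSO at five 10-fold concentrations from 100 to 0.01 µM and left on cells continuously for 48 h. Cell growth was read by sulforhodamine B protein stain. GI50 is the concentration that halves net protein increase relative to control cells.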

HCT-15 [4] = experiment: Growth inhibition of human HCT15 cells assessed as cell growth at 10 uM after 48 hrs by sulforhodamine B assay; type: functional; conditions: HCT-15, 48 h, read-out: Activity
CCRF-CEM = experiment: Growth inhibition of human CCRF-CEM cells after 48 hrs by sulforhodamine B assay; type: functional, cell-based; conditions: for CC50: read-out: LC50 (the source's name); method in brief: as §1
HL-60(TB) = experiment: Growth inhibition of human HL-60(TB) cells after 48 hrs by sulforhodamine B assay; type: functional; conditions: HL-60, 48 h; for CC50: read-out: LC50 (the source's name)
Method in brief: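 Part of the NCI 60-cell-line panel. Cells were grown in 1640 medium with 5% fetal calf serum and 2 mM L-glutamine, then preincubated 24 h before compound was added. Compounds in DMSO were tested at five concentrations (100, 10, 1, 0.1, 0.01 µM) with 48 h continuous exposure. Read-out was SRB protein staining; GI50 is the concentration halving the net protein increase versus control.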

NCI-H23 = experiment: Growth inhibition of human NCI-H23 cells after 48 hrs by sulforhodamine B assay; type: functional; conditions: NCI-H23, 48 h; for CC50: read-out: LC50 (the source's name); method in brief: as §2
RXF 393 = experiment: Growth inhibition of human RXF393 cells after 48 hrs by sulforhodamine B assay; type: functional; conditions: RXF 393, 48 h; method in brief: as §2
MDA-MB-231 = experiment: Growth inhibition of human MDA-MB-231 cells after 48 hrs by sulforhodamine B assay; type: functional; conditions: MDA-MB-231, 48 h; method in brief: as §1
HOP-92 = experiment: Growth inhibition of human HOP92 cells assessed as cell growth at 10 uM after 48 hrs by sulforhodamine B assay; type: functional; conditions: HOP-92, 48 h, read-out: Activity
SF-539 = experiment: Growth inhibition of human SF539 cells assessed as cell growth at 10 uM after 48 hrs by sulforhodamine B assay; type: functional; conditions: SF-539, 48 h, read-out: Activity
NCI-H460 = experiment: Growth inhibition of human NCI-H460 cells assessed as cell growth at 10 uM after 48 hrs by sulforhodamine B assay; type: functional; conditions: NCI-H460, 48 h, read-out: Activity
SK-MEL-28 [5] = experiment: Growth inhibition of human SK-MEL-28 cells assessed as cell growth at 10 uM after 48 hrs by sulforhodamine B assay; type: functional; conditions: SK-MEL-28, 48 h, read-out: Activity
A549 [6] = experiment: Growth inhibition of human A549/ATCC cells assessed as cell growth at 10 uM after 48 hrs by sulforhodamine B assay; type: functional; conditions: A549, 48 h, read-out: Activity
CAKI-1 [7] = experiment: Growth inhibition of human CAKI-1 cells after 48 hrs by sulforhodamine B assay; type: functional; conditions: CAKI-1, 48 h; method in brief: as §1
CAKI-1 [8] = experiment: Growth inhibition of human CAKI-1 cells assessed as cell growth at 10 uM after 48 hrs by sulforhodamine B assay; type: functional; conditions: CAKI-1, 48 h, read-out: Activity
SF-268 [9] = experiment: Growth inhibition of human SF268 cells after 48 hrs by sulforhodamine B assay; type: functional; conditions: SF-268, 48 h; for CC50: read-out: LC50 (the source's name); method in brief: as §2
SK-MEL-5 = experiment: Growth inhibition of human SK-MEL-5 cells after 48 hrs by sulforhodamine B assay; type: functional; conditions: SK-MEL-5, 48 h; method in brief: as §2
IGROV-1 = experiment: Growth inhibition of human IGROV1 cells assessed as cell growth at 10 uM after 48 hrs by sulforhodamine B assay; type: functional; conditions: IGROV-1, 48 h, read-out: Activity
PC-3 = experiment: Growth inhibition of human PC3 cells after 48 hrs by sulforhodamine B assay; type: functional; conditions: PC-3, 48 h; method in brief: as §2
ACHN = experiment: Growth inhibition of human ACHN cells after 48 hrs by sulforhodamine B assay; type: functional; method in brief: as §1
HT-29 = experiment: Growth inhibition of human HT-29 cells after 48 hrs by sulforhodamine B assay; type: functional; conditions: HT-29, 48 h; method in brief: as §1
MOLT-4 = experiment: Growth inhibition of human MOLT4 cells assessed as cell growth at 10 uM after 48 hrs by sulforhodamine B assay; type: functional; conditions: MOLT-4, 48 h, read-out: Activity
HCT-15 [10] = experiment: Growth inhibition of human HCT15 cells after 48 hrs by sulforhodamine B assay; type: functional; conditions: HCT-15, 48 h; method in brief: as §1
UO-31 = experiment: Growth inhibition of human UO31 cells assessed as cell growth at 10 uM after 48 hrs by sulforhodamine B assay; type: functional; conditions: UO-31, 48 h, read-out: Activity
Method in brief: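 Single-dose NCI screen. Tumor lines were cultured in medium with 5% fetal calf serum and 2 mM L-glutamine, preincubated 24 h, then given compound in DMSO. After 48 h continuous exposure, cell growth was estimated by sulforhodamine B protein assay.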

OVCAR-8 = experiment: Growth inhibition of human OVCAR8 cells after 48 hrs by sulforhodamine B assay; type: functional; conditions: OVCAR-8, 48 h; method in brief: as §2
[11] = Growth inhibition of human HCC2998 cells assessed as cell growth at 10 uM after 48 hrs by sulforhodamine B assay; type: functional; conditions: HCC 2998, 48 h, read-out: Activity

## Cc1cc(O)ccc1C1=NN(c2ccc(S(C)(=O)=O)cc2)C(=O)CC1
SF-268 [1]
  growth at 10 µM: 80.3%
A549 [2]
  GI50: 6.2 µM
  TGI: > 100 µM
  CC50: > 100 µM
OVCAR-5
  growth at 10 µM: 98%
SNB-19
  growth at 10 µM: 78.2%
SK-MEL-28 [3]
  GI50: 9.56 µM
  TGI: > 100 µM
  CC50: > 100 µM
HCT-15 [4]
  growth at 10 µM: 44.9%
CCRF-CEM
  GI50: 9.09 µM
  TGI: > 100 µM
  CC50: > 100 µM
HL-60(TB)
  GI50: 3.52 µM
  TGI: 48.4 µM
  CC50: > 100 µM
NCI-H23
  GI50: 38.5 µM
  TGI: > 100 µM
  CC50: > 100 µM
RXF 393
  GI50: 12.8 µM
  LC50 (50% lethal concentration): > 100 µM
  TGI: > 100 µM
MDA-MB-231
  GI50: 17.1 µM
  LC50: > 100 µM
  TGI: > 100 µM
HOP-92
  growth at 10 µM: 92.8%
SF-539
  growth at 10 µM: 73.8%
NCI-H460
  growth at 10 µM: 73.1%
SK-MEL-28 [5]
  growth at 10 µM: 81.2%
A549 [6]
  growth at 10 µM: 72.2%
CAKI-1 [7]
  LC50 (lethal concentration, 50% cell kill): > 100 µM
CAKI-1 [8]
  growth at 10 µM: 25.4%
SF-268 [9]
  GI50: 40 µM
  TGI: > 100 µM
  CC50: > 100 µM
SK-MEL-5
  GI50: 5.49 µM
  LC50: > 100 µM
  TGI: > 100 µM
IGROV-1
  growth at 10 µM: 43.5%
PC-3
  GI50: 14.8 µM
  LC50: > 100 µM
  TGI: > 100 µM
ACHN
  GI50: 37.8 µM
  LC50 (concentration killing 50% of starting cells): > 100 µM
  TGI: > 100 µM
HT-29
  GI50: 3.7 µM
  LC50 (50% lethal concentration): > 100 µM
  TGI: 32.3 µM
MOLT-4
  growth at 10 µM: 52.7%
HCT-15 [10]
  GI50: 7.91 µM
  LC50: > 100 µM
  TGI: > 100 µM
UO-31
  growth at 10 µM: 48.8%
OVCAR-8
  GI50: 12.3 µM
  LC50: > 100 µM
  TGI: > 100 µM
[11]
  growth at 10 µM: 78.6%

## CCc1ccc(C2=NN(c3ccc(S(C)(=O)=O)cc3)C(=O)CC2)cc1
SF-268 [1]
  growth at 10 µM: 42.8%
A549 [2]
  GI50: 0.91 µM
  TGI: > 100 µM
  CC50: > 100 µM
OVCAR-5
  growth at 10 µM: 48.7%
SNB-19
  growth at 10 µM: 51.5%
SK-MEL-28 [3]
  GI50: 1.84 µM
  TGI: > 100 µM
  CC50: > 100 µM
HCT-15 [4]
  growth at 10 µM: 22.1%
CCRF-CEM
  GI50: 2.31 µM
  TGI: > 100 µM
  CC50: > 100 µM
HL-60(TB)
  GI50: 1.2 µM
  TGI: 6.35 µM
  CC50: > 100 µM
NCI-H23
  GI50: 3.19 µM
  TGI: > 100 µM
  CC50: > 100 µM
RXF 393
  GI50: 2.04 µM
  LC50 (50% lethal concentration): > 100 µM
  TGI: 19.8 µM
MDA-MB-231
  GI50: 3.46 µM
  LC50: > 100 µM
  TGI: > 100 µM
HOP-92
  growth at 10 µM: 68.6%
SF-539
  growth at 10 µM: 15.1%
NCI-H460
  growth at 10 µM: 10.6%
SK-MEL-28 [5]
  growth at 10 µM: 50.7%
A549 [6]
  growth at 10 µM: 35.6%
CAKI-1 [7]
  GI50: 1 µM
  LC50 (lethal concentration, 50% cell kill): > 100 µM
  TGI: 8.22 µM
CAKI-1 [8]
  growth at 10 µM: 16.6%
SF-268 [9]
  GI50: 6.99 µM
  TGI: > 100 µM
  CC50: > 100 µM
SK-MEL-5
  GI50: 1.48 µM
  LC50: 35.7 µM
  TGI: 11.2 µM
IGROV-1
  growth at 10 µM: 37.4%
PC-3
  GI50: 2.76 µM
  LC50: > 100 µM
  TGI: > 100 µM
ACHN
  GI50: 8.59 µM
  LC50 (concentration killing 50% of starting cells): > 100 µM
  TGI: > 100 µM
HT-29
  GI50: 0.41 µM
  LC50 (50% lethal concentration): > 100 µM
  TGI: 12.1 µM
MOLT-4
  growth at 10 µM: 15.3%
HCT-15 [10]
  GI50: 1.9 µM
  LC50: > 100 µM
  TGI: > 100 µM
UO-31
  growth at 10 µM: 33.3%
OVCAR-8
  GI50: 3.25 µM
  LC50: > 100 µM
  TGI: > 100 µM
[11]
  growth at 10 µM: 46.6%
